# Legend:
# [1] = system: A2780/Adr (drug resistant); test: Fluorometric microculture cytotoxicity assay; format: cell-based, human; settings: for IC50 ratio (resistant vs sensitive cells): A2780/Adr vs A2780; for IC50: 72 h, A2780/Adr (drug resistant) ovarian carcinoma
# Procedure, shortened: (§1)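 FMCA with cells seeded into plates pre-loaded with compound and stored at −20°C or −80°C. Seeding was 1,000–2,500 (384-well) or 5,000–10,000 (96-well) cells/well. Culture media: RPMI 1640 for CCRF-CEM, A2780, A2780/Adr, BXPC-3, U-937 and RPMI 8226; McCoy's for HT29 and HCT116. After 72 h, plates were washed and given fluorescein diacetate buffer for 45 min, then fluorescence was read. Survival index = (treated − blank)/(control − blank); IC50 taken from curves.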
# [2] = system: bovine tubulin protein; test: In vitro tubulin polymerization assay; format: biochemical; settings: cell-free, 60 min
# Procedure, shortened: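 Commercial kit using bovine tubulin, cell-free. The test compound was tested at 1.0–10 µM. Vincristine and paclitaxel at 3.0 µM served as inhibition and stabilization controls. Compounds were dissolved in DMSO and diluted in sterile water to at most 0.1% DMSO, which was the solvent control. Polymerization was followed by a fluorescent reporter incorporated into microtubules and read continuously at 360/450 nm for 60 min.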
# [3] = system: developing blood vessels of chick embryo; test: Ex ovo chicken embryo chorioallantoic membrane; format: in vivo; settings: for effect on blood vessel growth and integrity: 10 nM, vs DMSO vehicle; for growth of the blood vessels (change in relative surface area) / vascular integrity (discontinuity of the vessels): 50 nM, 24 and 48 h posttreatment, vs controls
# Procedure, shortened: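 Fertilized eggs incubated at 37.5°C and 60% humidity, then opened into 10 cm dishes on day 4. Two days later a 5 mm filter paper carrying test compound (10, 50, 200 nM), reference vascular disrupting agent or DMSO was laid on the CAM between two main vessels. Eggs were incubated 2 more days and photographed at 0, 24 and 48 h. Read-outs: relative surface area of vessels touching the paper, and disruption index (intact segments >10 mm).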
# [4] = system: Caco-2 cell monolayers; test: Caco-2 permeability assay; format: in vitro ADME, human
# Procedure, shortened: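 Caco-2 monolayers grown to confluence on collagen-coated polycarbonate transwell membranes. Buffer was HBSS with 10 mM HEPES and 15 mM glucose, pH 7.4; the receiver side also held 1% BSA. 5 μM test compound was dosed apically (A-to-B) or basolaterally (B-to-A) at 37°C, 5% CO2. Donor and receiver were sampled at 120 min, in duplicate. Co-applied Lucifer yellow checked integrity. High permeability: Papp A-to-B ≥1.0×10−6 cm/s.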
# [5] = system: panel of eight cancer cell lines; test: FMCA, range over the panel of cancer cell lines; format: cell-based, human; settings: read-out: IC50, range over cell lines
# Procedure, shortened: as §1
# [6] = system: HCT116 cells; test: Live cell microscopy; format: cell-based, human; settings: HCT116, 50 nM, 30 cells
# Procedure, shortened: (§2)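 HCT116, HCT8 and MCF10A cells were given 50 nM test compound or a reference tubulin agent and imaged on an IncuCyte immediately and for 3 days, at 1 h intervals, in three replicates. Growth curves used mean confluence from six images per time point. Mitotic duration and mitotic fate were scored from time-lapse films: 10 cells per well, 30 cells per condition.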
# [7] = system: HCT8 cells; test: Live cell microscopy; format: cell-based, human; settings: HCT8, 50 nM, 30 cells
# Procedure, shortened: as §2
# [8] = system: MCF10A cells; test: Live cell microscopy; format: cell-based, human; settings: 50 nM, 30 cells
# Procedure, shortened: as §2
# [9] = system: HCT116, HCT8 and MCF10A cells; format: cell-based, human
# Procedure, shortened: as §2
# [10] = system: OvCar-8 cells; test: Time-lapse mitotic index and cell death index in OC cell lines; format: cell-based, human; settings: OvCar-8, 12.5 nM
# Procedure, shortened: (§3)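 Ovarian OvCar-8, OvCar-4 and CaOv-3 cells were time-lapse filmed for 3 days, starting immediately after adding 12.5 nM test compound, 12.5 nM paclitaxel or vehicle alone. Mitotic index and cell death index were scored from the films at 12, 24, 48 and 72 h.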
# [11] = system: OvCar-4 cells; test: Time-lapse mitotic index and cell death index in OC cell lines; format: cell-based, human
# [12] = system: CaOv-3 cells; test: Time-lapse mitotic index and cell death index in OC cell lines; format: cell-based, human; settings: CaOv-3, 12.5 nM
# Procedure, shortened: as §3
# [13] = system: cocultures of endothelial colony forming cells (ECFCs) and adipocyte derived stem cells (ADSCs); test: Vascular tube formation assay, neoangiogenic; format: cell-based, human; settings: 4.6 nM–10 µM, VEGF 20 ng/mL coapplied on day 0
# Procedure, shortened: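 Cocultures of GFP-labelled endothelial colony forming cells and adipocyte-derived stem cells (StemKit). Compounds were co-applied with VEGF (20 ng/mL) on day 0 to follow cord formation. Fluorescent and phase-contrast images (10×) were taken every 6 h for up to 8 days. Cord length (mm/mm2) and branch points were analysed from 3–6 separate samples per condition.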
# [14] = system: cocultures of endothelial colony forming cells (ECFCs) and adipocyte derived stem cells (ADSCs); test: Vascular tube formation assay, disruption of established cords; format: cell-based, human
# Procedure, shortened: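 Cocultures of GFP-labelled endothelial colony forming cells and adipocyte-derived stem cells were stimulated with VEGF (20 ng/mL) to form cords. Compounds were added to the established cords at 96 h. Images were taken every 6 h and scored for relative cord length and branch points. pIC50 came from a four-parameter logistic fit of area-under-curve data between 96 and 186 h.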
# [15] = Plasma levels in the maximal tolerated dose study; format: in vivo, NMRI nu/nu female mice
# Procedure, shortened: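 In the maximal tolerated dose study, female NMRI nu/nu mice received test compound PO at 10, 20 or 40 mg/kg. Plasma concentrations were measured 1 and 4 h after dosing.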
# [16] = system: A2780 xenograft; test: Human OC cell xenograft study; format: in vivo, NMRI nu/nu female nude mice
structure (smiles),measurement,setting,value
"CC[C@]1(O)C[C@H]2CN(CCc3c([nH]c4ccccc34)[C@@](C(=O)OC)(c3cc4c(cc3OC)N(C=O)[C@H]3[C@@](O)(C(=O)OC)[C@H](OC(C)=O)[C@]5(CC)C=CCN6CC[C@]43[C@@H]65)C2)C1 [VinC, vincristine]",IC50 ratio (resistant vs sensitive cells),[1],955
same,IC50,"[1]; Homo sapiens, A2780 ADR",210 nM
same,effect on tubulin polymerization,[2]; 3.0 µM,suppress tubulin heterodimer polymerization
"COc1ccc(/C=C\c2cc(OC)c(OC)c(OC)c2)cc1O [Combretastatin A4, reference compound]",effect on blood vessel growth and integrity,[3],ineffective
same,growth of the blood vessels (change in relative surface area),[3],significantly suppressed
same,vascular integrity (discontinuity of the vessels),[3],significantly suppressed
COc1ccc2[nH]cc(CCNc3nccc(Nc4cccc5c4ccn5C)n3)c2c1 [NOV202],Efflux ratio,[4]; bi-directional Caco-2,1.0
same,Efflux substrate,[4]; significant efflux: efflux ratio >3.0 and Papp B-to-A ≥1.0×10^−6 cm/s,no significant efflux
same,IC50,[1],2.3 nM
same,IC50 ratio (resistant vs sensitive cells),[1],0.96
same,IC50,[5],2.3 to 12 nM
same,average duration of mitosis,[6],26.2 ± 7.1 h
same,average duration of mitosis,[7],11.8 ± 3.1 h
same,average duration of mitosis,[8],16.4 ± 5.2 h
same,cell population growth (cell confluency),"[9]; 50 nM, filmed for 3 days",strong growth suppression
same,effect on interphase and mitotic microtubule networks,"[9]; 15–50 nM, data not shown",markedly disrupted or completely wiped out
same,mitotic index (MI),[10]; 12 h,27.0%±4.0%
same,cell death index (CDI),[10]; 24 h,29.0%±9.0%
same,cell death index (CDI),[10]; 48 h,31.0%±10.5%
same,cell death index (CDI),[10]; 72 h,30.0%±2.3%
same,mitotic index (MI),"[11]; OvCar-4, 12.5 nM, 12 h",24.0%±9.5%
same,cell death index (CDI),"[11]; OvCar-4, 12.5 nM, 24 h",13.7%±1.5%
same,cell death index (CDI),"[11]; OvCar-4, 12.5 nM, 48 h",16.3%±2.1%
same,cell death index (CDI),"[11]; OvCar-4, 12.5 nM, 72 h",12.0%±1.0%
same,cell death index (CDI),"[11]; OvCar-4, 50 nM, 24 h",28.7%±6.8%
same,cell death index (CDI),"[11]; OvCar-4, 50 nM, 48 h",48.3%±10.7%
same,cell death index (CDI),"[11]; OvCar-4, 50 nM, 72 h",59.3%±13.2%
same,mitotic index (MI),[12]; 12 h,12.7%±2.5%
same,cell death index (CDI),[12]; 24 h,46.0%±1.7%
same,cell death index (CDI),[12]; 48 h,68.7%±4.2%
same,cell death index (CDI),[12]; 72 h,77.0%±4.6%
same,effect on tubulin polymerization,[2]; 1.0 µM,"slowed down the rate of the polymerization, but could not suppress it"
same,effect on tubulin polymerization,[2]; 3.0 µM,suppress tubulin heterodimer polymerization
same,effect on tubulin polymerization,[2]; 10 µM,block the polymerization almost completely
same,VEGF-induced cord (tube) formation,[13],completely inhibit tube formation
same,"pIC50, disruption of VEGF stimulated established cords","[14]; four-parameter logistic fit of AUC between 96 and 186 h, VEGF 20 ng/mL",8.3
same,effect on blood vessel growth and integrity,[3],ineffective
same,growth of the blood vessels (change in relative surface area),[3],significantly suppressed
same,vascular integrity (discontinuity of the vessels),[3],significantly suppressed
same,plasma concentration,"[15]; PO 10 mg/kg, 1 h post-dosing",21 nM
same,plasma concentration,"[15]; PO 10 mg/kg, 4 h post-dosing",17 nM
same,plasma concentration,"[15]; PO 20 mg/kg, 1 h post-dosing",54 nM
same,plasma concentration,"[15]; PO 20 mg/kg, 4 h post-dosing",29 nM
same,plasma concentration,"[15]; PO 40 mg/kg, 1 h post-dosing",309 nM
same,plasma concentration,"[15]; PO 40 mg/kg, 4 h post-dosing",76 nM
same,effect on tumor volume,"[16]; PO 40 mg/kg, 5 days on/2 days off, comparable to paclitaxel 24 mg/kg IV",clear antitumor effect
same,tolerability by body weight measurements,"[16]; PO 10, 20, 40 mg/kg during the treatment",well tolerated
"CCC[C@H](Nc1nc(-c2ccc(NC(=O)NCC)c(OC)c2)ncc1C)c1cccnc1 [CYT997, lexibulin]",IC50 ratio (resistant vs sensitive cells),[1],3.35
same,IC50,"[1]; Homo sapiens, A2780 ADR",183 nM
"Cc1ccc(C(=O)Nc2ccc(S(=O)(=O)O)c3cc(S(=O)(=O)O)cc(S(=O)(=O)O)c23)cc1NC(=O)c1cccc(NC(=O)Nc2cccc(C(=O)Nc3cc(C(=O)Nc4ccc(S(=O)(=O)O)c5cc(S(=O)(=O)O)cc(S(=O)(=O)O)c45)ccc3C)c2)c1 [suramin, reference compound]",effect on established cords,"[14]; 100 µM, added at t=96 h",complete regression of established cords
"CC(=O)O[C@H]1C(=O)[C@@]2(C)[C@H]([C@H](OC(=O)c3ccccc3)[C@]3(O)C[C@H](OC(=O)[C@H](O)[C@@H](NC(=O)c4ccccc4)c4ccccc4)C(C)=C1C3(C)C)[C@]1(OC(C)=O)CO[C@@H]1C[C@@H]2O [PTX, paclitaxel]",IC50 ratio (resistant vs sensitive cells),[1],"3,115"
same,IC50,"[1]; Homo sapiens, A2780 ADR",810 nM
same,effect on tubulin polymerization,[2]; 3.0 µM,effective stabilizer of tubulin polymerization
